Source: PubChem BioAssay (Broad Institute)
Sampled rows, rich in hits. Any-hit rate of the full collection: about 2.9%.
dFosB activator – activators of delta FosB homodimer, primary screen, biochemical, fluorescence polarization, TAMRA-CDK5 oligo, single point | purified delta FosB; percent of positive-control signal above neutral wells | activation, % at 25 µM | Protein FosB (Mus musculus), P13346 | 0.99% of 340,000 active | AID 493131, 2011;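 active = mean activation above about 17%, with every replicate also reaching it, limit read from the data, passing the limit was not always enough; inconclusive = only one of the two conditions met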
PAX8 reporter – inhibitors of PAX8-driven TPO luciferase reporter, primary screen, RMG-I cells, single concentration; SteadyGlo, 24 h; inhibition, % at 12.6 µM; 1.2% of 360,000 active; AID 652154, 2013;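 active = mean replicate inhibition at least 60% with every replicate also reaching 60%; inconclusive = only one of the two criteria is met; inactive = mean below 60% and not all replicates reaching 60%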;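 note: luciferase light reporting Pax8 driven TPO promoter activity; plate controls were median of neutral control wells for no effect and mitoxantrone controls for full effect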
CDK5 p35 inh – inhibitors of human CDK5/p35 kinase, primary screen, biochemical, single concentration. Cyclin-dependent kinase 5 (Homo sapiens) + Cyclin-dependent kinase 5 activator 1 (Homo …. Recombinant CDK5/p35, ADP-Glo luminescence, 60 min. inhibition, % at 10 µM. 0.01% of 330,000 active;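 active = highest replicate inhibition of at least 50% and at least 75% of replicates reaching 50%; inconclusive = only one of the two criteria met; inactive = both criteria failed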;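 note: plate controls were DMSO neutral control for no effect and GW8510 at 10 µM for full effect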
Target sequence (Q00535 whole entry, looked up): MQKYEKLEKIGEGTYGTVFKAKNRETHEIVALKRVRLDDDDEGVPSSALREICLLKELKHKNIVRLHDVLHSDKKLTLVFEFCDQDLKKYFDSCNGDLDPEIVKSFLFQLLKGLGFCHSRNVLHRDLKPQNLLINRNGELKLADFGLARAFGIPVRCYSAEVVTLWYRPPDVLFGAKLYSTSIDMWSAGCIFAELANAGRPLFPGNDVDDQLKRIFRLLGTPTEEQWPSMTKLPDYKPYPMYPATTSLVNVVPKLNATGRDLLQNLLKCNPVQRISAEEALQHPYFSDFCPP
Target sequence (Q15078 whole entry, looked up): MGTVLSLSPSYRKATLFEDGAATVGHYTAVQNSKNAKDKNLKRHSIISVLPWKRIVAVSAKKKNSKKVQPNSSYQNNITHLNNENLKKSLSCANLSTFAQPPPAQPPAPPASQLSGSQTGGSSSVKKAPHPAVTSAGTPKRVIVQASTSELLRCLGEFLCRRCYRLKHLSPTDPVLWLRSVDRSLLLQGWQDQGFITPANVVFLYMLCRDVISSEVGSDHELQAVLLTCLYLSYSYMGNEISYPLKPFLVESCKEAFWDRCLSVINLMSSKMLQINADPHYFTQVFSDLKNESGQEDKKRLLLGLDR
HIV Env fusion – inhibitors of HIV-1 Env-driven cell-cell fusion, primary screen, HeLa-JRFL effector, CEM21 target cells, luciferase; inhibition, % at 12.3 µM; 1.1% of 360,000 active;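 active = mean replicate inhibition score of at least 50 and every replicate individually at or above 50; inconclusive = only one of the two criteria met; inactive = mean below 50 and not all replicates reaching 50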;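 note: 0% = plate neutral controls and 100% = maraviroc near 300 nM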
GSIS activator – GLuc luminescence reporter in INS-1E cells, primary screen for activators of glucose-dependent secretion of insulin; 0.61% of 370,000 active; INS-1E GLuc reporter insulin secretion, 2-3 h; activation, % at 16.6 µM;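 active = lowest replicate activation of at least 40%, so every replicate reaches that level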;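 note: 0% = median of neutral control wells and 100% = median of IBMX positive control wells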
Cneo AK release – Cryptococcus neoformans cell lysis inducers, primary screen, AK release luminescence, single concentration; AID 651654, 2012; 0.2% of 360,000 active; C. neoformans lysis, adenylate kinase release luminescence, 4 h; normalised: neutral wells 0, clomiphene wells 100; lysis activity, % at 15 µM;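 active = mean lysis activity across replicates of at least 80%, whatever share of replicates individually reach that level; inactive = mean lysis activity below 80%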
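Material: C. neoformans cells | Amount: Yeast cell density of 5 × 10^6 cells/mL | Medium: Fresh YPD growth medium | Dosing: Single dose | Times: Static 4 h at 37 °C with compound, 1 h detection | Detection: AK luminescence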
* marks the source's active call; other numbers are inactive results; ? = inconclusive; . = not tested or not shown; [ ] = another dose, or the depositor's remark.

SMILES	dFosB activator	PAX8 reporter	CDK5 p35 inh	HIV Env fusion	GSIS activator	Cneo AK release
O=C(Nc1ccccc1)C(=O)Nc1cccnc1	2.8	-67.6	2.9	-73.6	.	-3.5
COc1ccc(/C=N/N2C(=O)CSC2=S)cc1	-0.3	.	3.0	.	.	-1.4
COc1ccccc1/C=C/C(=O)NCC(=O)N/N=C/c1ccccc1	-8.6	11.0	0.3	-5.8	0.0	.
C[C@@H]1CN([C@@H](C)CO)C(=O)c2cc(C#CCN(C)C)cnc2O[C@H]1CN(C)C(=O)Nc1cccc(F)c1	.	.	.	-10.6[16.7 µM]	6.5	-0.1
Cc1cc(C(=O)COc2ccc(-c3nnco3)cc2)c(C)n1Cc1ccccc1	2.0	16.3	-0.1	65.2*	.	-1.6
O=C(NCc1ccc2c(c1)OCO2)c1cc2c(s1)CSC2	-5.9	-7.0	0.6	60.8*	-6.7	3.2
O=C(Nc1ccc(S(=O)(=O)N2CCN(Cc3ccccc3)CC2)cc1)c1cnccn1	6.4	.	-0.5	95.2*	.	1.0
Cc1cc(=O)[nH]c(-c2ccccc2O)n1	4.6	.	0.4	.	6.6	-1.6
Cc1noc(C)c1NC(=O)Nc1ccc2c(c1)C(=O)N([C@H](C)CO)C[C@@H](C)[C@@H](CN(C)C(=O)C1CCCCC1)OCCCC[C@@H](C)O2	.	-6.6	.	-1.7[16.7 µM]	-15.3	-0.3
Cc1nc(NC(=O)c2ccc(Br)o2)ccc1Br	0.7	-102.8	-1.1	-34.9	-4.7	-2.6
O=C(CCC(=O)Nc1ccc(F)cc1)N/N=C/c1ccccc1	18.3*	-33.6	1.5	-5.8	-18.9	-1.4
CCS(=O)(=O)Nc1ccc2c(c1)C(=O)N(C)[C@@H]1CC[C@H](CC(=O)NC)O[C@H]1CO2	.	-8.6	.	1.5[16.7 µM]	8.2	0.7
O=C([C@H]1[C@H](CO)[C@H]2Cn3c(ccc(-c4ccccc4F)c3=O)[C@@H]1N2C(=O)C1CC1)N1CCCCC1	.	.	.	.	6.4	-4.7
Cc1cc(C)nc(N/N=C/c2cccc(Cl)c2)n1	-2.0	-20.1	-0.9	-18.6	8.3	.
CC(C)NC(=O)C1(C)CN(S(C)(=O)=O)CC(=O)N1CCc1ccccc1F (stereo not given)	.	1.8	.	-12.1	21.9	.
C[C@@H]1CCCCO[C@H](CN(C)Cc2ccccc2)[C@H](C)CN([C@H](C)CO)C(=O)c2cc(NS(=O)(=O)c3ccccc3)ccc2O1	.	-8.0	.	-12.9[16.7 µM]	-12.7	-2.1
C[C@H](O)C#Cc1cnc2c(c1)C(=O)N([C@@H](C)CO)C[C@@H](C)[C@@H](CN(C)C(=O)c1ccccc1)O2	.	.	.	-8.3[16.7 µM]	10.7	-3.7
COc1cccc(-n2c(=O)n(Cc3ccccc3)c(=O)c3[nH]cnc32)c1C	6.7	-17.8	-1.6	0.2	76.3*	-0.5
CCCCCn1c(SC(C)C(C)=O)nc2c1c(=O)[nH]c(=O)n2C (stereo not given)	1.7	4.8	4.0	-39.8	73.4*	-2.3
C[C@H]1CN([C@@H](C)CO)S(=O)(=O)c2ccc(C3=CCCCC3)cc2O[C@H]1CN(C)Cc1ccccc1	.	.	.	33.5[16.7 µM]	-19.2	-1.0
CCc1ccc2oc(C(=O)NCc3ccncc3)c(C)c2c1	-9.7	.	0.3	62.0*	.	-0.3
CC12CCC(=O)N1C(C(=O)NNC(=O)COc1ccc(Br)cc1)CS2 (stereo not given)	2.8	-7.9	-0.1	1.1	1.6	-8.2
Cc1c(NS(=O)(=O)c2ccc3c(c2)OCCO3)cccc1-c1nc2cccnc2s1	-7.0	7.4	0.4	44.4*	9.1	1.2
COc1ccc2c3c([nH]c2c1)[C@@H](CO)N(Cc1nccs1)CC31CN(C(=O)C2CC2)C1	.	-7.0	.	.	12.6	.
C[C@H](CO)N1C[C@H](C)[C@H](CN(C)S(=O)(=O)c2ccc(F)cc2)Oc2ccc(NC(=O)Cc3cn(C)c4ccccc34)cc2CC1=O	.	-0.6	.	56.0*[16.7 µM]	-19.3	1.4
SMILES	dFosB activator	PAX8 reporter	CDK5 p35 inh	HIV Env fusion	GSIS activator	Cneo AK release
CO[C@@H]1CN(C)C(=O)c2ccc(NC(=O)c3ccccc3)cc2OC[C@@H](C)N(C(C)=O)C[C@@H]1C	.	-11.3	.	.	-4.2	.
C[C@H](CO)N1C[C@H](C)[C@@H](CN(C)C(=O)Nc2ccc(F)cc2)OCc2ccccc2-c2ccccc2C1=O	.	-100.3	.	22.2[16.7 µM]	-4.5	56.9
C=C1C(=O)[C@]23C[C@H]1CCC2[C@@]1(C)C(C[C@@H]3O)[C@](C)(C(=O)OC)CC[C@@H]1OC(C)=O (stereo not given in full)	.	108.0*	.	-200.3	134.0*	-2.5
C[C@@H]1CCCCO[C@H](CN(C)CC2CCCCC2)[C@H](C)CN([C@@H](C)CO)C(=O)c2cc(NS(=O)(=O)c3ccc(Cl)cc3)ccc2O1	.	104.1*	.	4.6[16.7 µM]	-22.6	-10.0
C[C@@H]1CN([C@@H](C)CO)C(=O)c2ccccc2-c2ccccc2CO[C@@H]1CN(C)C(=O)Nc1ccccc1C(F)(F)F	.	7.2	.	-8.5[16.7 µM]	8.3	-0.5
Cc1cc(C(=O)Nc2cccc(O)c2)c(C)o1	2.3	.	-2.2	.	56.9*	-1.6
C[C@@H]1CCCCO[C@@H](CN(C)C(=O)Nc2ccccc2)[C@H](C)CN([C@@H](C)CO)C(=O)c2cc(NC(=O)Nc3ccc(C(F)(F)F)cc3)ccc2O1	.	.	.	.	11.0	.
CCn1c(=NC(=O)CS(=O)(=O)c2ccc(C)cc2)sc2cccc(OC)c21	-5.9	9.6	1.3	74.9*	-39.6	-0.1
C=CCn1c(SCC(=O)NCCc2ccccc2)nc2c([nH]c3ccccc32)c1=O	-3.4	.	-2.6	57.5*	-0.2	-1.5
CCOc1ccc(NC2c3ccccc3C(=O)N2Cc2ccco2)cc1 (stereo not given)	-9.4	19.4	-6.3	73.6*	.	0.6
Cc1cc2nc(-c3ccccc3O)[nH]c2cc1C	11.2	-199.6	1.4	-124.1	40.1*	-0.2
CCCC(=O)Nc1ccc2c(c1)OC[C@H](C)N(Cc1ccccn1)C[C@H](C)[C@H](OC)CN(C)C2=O	.	-0.7	.	0.6[16.7 µM]	-5.0	112.7*
COc1ccc(-c2nc3ccccc3[nH]2)cc1	-2.8	.	9.2	.	4.7	.
C[C@@H]1CN([C@H](C)CO)C(=O)Cc2cc(NS(=O)(=O)c3cn(C)cn3)ccc2O[C@@H]1CN(C)Cc1ccc(C(F)(F)F)cc1	.	-9.7	.	13.5[16.7 µM]	-15.0	0.8
